This note sets out measurements from ChEMBL document CHEMBL1255307, “Role of the AheABC efflux pump in Aeromonas hydrophila intrinsic multidrug resistance” (2008).

In brackets after ≈: the same amount, converted by molar mass. Where a SMILES comes first, the peptide text is derived from it. Bridges are numbered along the chain shown (N, C = ends). [ ]: non-standard residue; d: D form. The star is where a group is joined. NMePhe(4-NMe2) = CN[C@@H](Cc1ccc(N(C)C)cc1)C(=O)O; Pip(4-oxo) = O=C1CCN[C@H](C(=O)O)C1; Picolinoyl(3-OH) = O=C(c1ncccc1O)*; Phg = N[C@H](C(=O)O)c1ccccc1; dAbu = CC[C@@H](N)C(=O)O

Common to all, as to type: functional
The nature of assay [1]: (§1) Antimicrobial activity against Aeromonas hydrophila subsp. hydrophila ATCC 7966 harboring plasmid pEX19Gm by agar dilution method in presence of 64 mg/L efflux pump inhibitor phenylalanine-arginine-beta-naphthylamide. (In agar dilution, organisms are placed on agar that contains the substance at set levels.)
A short description of assay [2]: (§2) Antimicrobial activity against aheB deficient kanamycin-resistant Aeromonas hydrophila subsp. hydrophila ATCC 7966 harboring plasmid pEX19Gm by agar dilution method. In short, it runs like this:
(§3)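 Agar dilution MICs on MH medium, final inoculum about 10^4 CFU per spot. Tested in A. hydrophila ATCC 7966T and E. coli TG1 strains (wild type, ΔaheB::kan or ΔacrAB), each carrying empty pEX19Gm or a pump-encoding plasmid (pEXAheABC, pUCAcrAB). Run at least in triplicate, mode value reported.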

Assay [3] can be described thus: (§4) Antimicrobial activity against aheB deficient kanamycin-resistant Aeromonas hydrophila subsp. hydrophila ATCC 7966 harboring plasmid pEX19Gm by agar dilution method in presence of 64 mg/L efflux pump inhibitor phenylalanine-arginine-beta-naphthylamide.
Assay [4] is described as follows: (§5) Antimicrobial activity against aheB deficient kanamycin-resistant Aeromonas hydrophila subsp. hydrophila ATCC 7966 harboring AheABC efflux pump by agar dilution method. Put shortly:
as §3

The nature of assay [5]: (§6) Antimicrobial activity against aheB-deficient kanamycin-resistant Aeromonas hydrophila subsp. hydrophila ATCC 7966 harboring AheABC efflux pump by agar dilution method in presence of 64 mg/L efflux pump inhibitor phenylalanine-arginine-beta-naphthylamide.
Assay [6] relates to Escherichia coli. As to the kind of experiment: Antimicrobial activity against Escherichia coli TG1 harboring plasmid pEX19Gm by agar dilution method. In short, it runs like this: as §3
For assay [7], the system named is Escherichia coli. As to the kind of experiment: Antimicrobial activity against acrAB-deficient Escherichia coli TG1 harboring plasmid pEX19Gm by agar dilution method. In short, it runs like this:
as §3

Assay [8] relates to Escherichia coli. As to the kind of experiment: Antimicrobial activity against acrAB-deficient Escherichia coli TG1 harboring AcrAB efflux pump by agar dilution method. Put shortly:
as §3

Assay [9] relates to Escherichia coli. As to the kind of experiment: Antimicrobial activity against acrAB-deficient Escherichia coli TG1 harboring AheABC efflux pump by agar dilution method. In short, it runs like this: as §3
The nature of assay [10]: (§7) Antimicrobial activity against Aeromonas hydrophila subsp. hydrophila ATCC 7966 harboring plasmid pEX19Gm by agar dilution method. In short, it runs like this:
as §3

Assay [11] deals with Aeromonas hydrophila subsp. hydrophila ATCC 7966. The description is as §1.
Assay [12] has the same test system. Described as §2. Put shortly:
as §3

The test system is the same in assay [13]. The assay is described as §4.
For assay [14] the test system is unchanged. The assay is described as §5. In short, it runs like this:
as §3

Assay [15] shares this test system. Described as §6.
Assay [16] shares this test system. The assay is described as §7. Put shortly:
as §3

With `CC(=O)O[C@H]1C[C@@]2(C)[C@@H](C[C@@H](O)[C@H]3[C@@]4(C)CC[C@@H](O)[C@@H](C)[C@@H]4CC[C@@]32C)/C1=C(\CCC=C(C)C)C(=O)O` [FUSIDIC ACID], the MIC (as a rule, the lowest concentration found to suppress growth) was found to be 2 µg/mL in assay [1]; 64 µg/mL (≈ 124 µM) in assay [2]; 1 µg/mL in [3]; 256 µg/mL (≈ 495 µM) in assay [4]; 8 µg/mL in assay [5]; 512 µg/mL (≈ 991 µM) against Escherichia coli [6]. The MIC came out at 2 µg/mL (≈ 3.87 µM) against Escherichia coli [7], 512 µg/mL (≈ 991 µM) in the assay with Escherichia coli [8], 128 µg/mL (≈ 248 µM) against Escherichia coli [9] and 128 µg/mL (≈ 248 µM) in assay [10].

In the case of `CCC[C@@H]1C[C@@H](C(=O)N[C@@H]([C@H]2O[C@H](SC)[C@H](O)[C@@H](O)[C@H]2O)[C@@H](C)O)N(C)C1` [LINCOMYCIN], the MIC in assay [1] came to 128 µg/mL; in assay [2], 64 µg/mL (≈ 157 µM); in assay [3], 64 µg/mL; in [4] it was 256 µg/mL (≈ 630 µM); in assay [5] it was 256 µg/mL; against Escherichia coli [6], 1020 µg/mL (≈ 2520 µM). The MIC was 64 µg/mL (≈ 157 µM) in the assay on Escherichia coli [7], greater than 1020 µg/mL in the assay on Escherichia coli [8], 512 µg/mL (≈ 1260 µM) against Escherichia coli [9] and 128 µg/mL (≈ 315 µM) in [10].

Turning to `COc1cc(Cc2cnc(N)nc2N)cc(OC)c1OC` [TRIMETHOPRIM], the MIC in assay [1] came to 8 µg/mL; in [2], 8 µg/mL (≈ 27.6 µM); in [3], 4 µg/mL; in assay [4] it was 32 µg/mL (≈ 110 µM); in assay [5], 16 µg/mL; in the assay with Escherichia coli [6], 0.2 µg/mL (≈ 0.689 µM). For the same molecule, the MIC against Escherichia coli [7] turned out to be 0.05 µg/mL (≈ 0.172 µM); in the assay on Escherichia coli [8], 0.05 µg/mL (≈ 0.172 µM); in the assay on Escherichia coli [9], 0.05 µg/mL (≈ 0.172 µM); in assay [10] it was 16 µg/mL (≈ 55.1 µM).

Consider `CN(C)c1ccc2cc3ccc(N(C)C)cc3nc2c1` [ACRIDINE ORANGE], for which the MIC is 256 µg/mL in assay [1]; 256 µg/mL (≈ 965 µM) in assay [2]; 128 µg/mL in assay [3]; 1020 µg/mL (≈ 3860 µM) in [4]; 256 µg/mL in assay [5]; greater than 1020 µg/mL against Escherichia coli [6]. Also, the MIC is 128 µg/mL (≈ 482 µM) in the assay on Escherichia coli [7], greater than 1020 µg/mL with Escherichia coli [8], 256 µg/mL (≈ 965 µM) with Escherichia coli [9] and 512 µg/mL (≈ 1930 µM) in assay [10].

`CN(C)c1ccc(O)c2c1C[C@H]1C[C@H]3[C@H](N(C)C)C(O)=C(C(N)=O)C(=O)[C@@]3(O)C(O)=C1C2=O` [MINOCYCLINE]: the MIC turned out to be 0.5 µg/mL in assay [1]; 0.4 µg/mL (≈ 0.874 µM) in [2]; 0.25 µg/mL in [3]; 2 µg/mL (≈ 4.37 µM) in [4]; 1 µg/mL in [5]; 1 µg/mL (≈ 2.19 µM) in the assay with Escherichia coli [6]. Further, the MIC is 0.12 µg/mL (≈ 0.262 µM) against Escherichia coli [7], 2 µg/mL (≈ 4.37 µM) with Escherichia coli [8], 1 µg/mL (≈ 2.19 µM) against Escherichia coli [9] and 1 µg/mL (≈ 2.19 µM) in assay [10].

Take `CO/N=C(\C(=O)N[C@@H]1C(=O)N2C(C(=O)O)=C(COC(N)=O)CS[C@H]12)c1ccco1` [CEFUROXIME]: the MIC in [1] amounted to 1 µg/mL; in assay [2] it was 0.25 µg/mL (≈ 0.589 µM); in [3], 0.25 µg/mL; in [4] it was 4 µg/mL (≈ 9.43 µM); in assay [5], 4 µg/mL; in the assay on Escherichia coli [6], 4 µg/mL (≈ 9.43 µM). Besides, the MIC was determined as 0.5 µg/mL (≈ 1.18 µM) with Escherichia coli [7], 8 µg/mL (≈ 18.9 µM) in the assay on Escherichia coli [8], 2 µg/mL (≈ 4.71 µM) with Escherichia coli [9] and 1 µg/mL (≈ 2.36 µM) in [10].

Consider `CO[C@H]1/C=C/O[C@@]2(C)Oc3c(C)c(O)c4c(O)c(c(/C=N/N5CCN(C)CC5)c(O)c4c3C2=O)NC(=O)/C(C)=C\C=C\[C@H](C)[C@H](O)[C@@H](C)[C@@H](O)[C@@H](C)[C@H](OC(C)=O)[C@@H]1C` [RIFAMPIN], for which the minimal inhibitory concentration (MIC) in [1] is 0.06 µg/mL; in assay [2] it was 1 µg/mL (≈ 1.22 µM); in [3], 0.03 µg/mL; in assay [4], 4 µg/mL (≈ 4.86 µM); in assay [5], 0.12 µg/mL; with Escherichia coli [6], 16 µg/mL (≈ 19.4 µM). Further, the MIC in the assay on Escherichia coli [7] amounted to 8 µg/mL (≈ 9.72 µM); in the assay on Escherichia coli [8], 16 µg/mL (≈ 19.4 µM); against Escherichia coli [9] it was 8 µg/mL (≈ 9.72 µM); in assay [10], 2 µg/mL (≈ 2.43 µM).

For `CC[C@H]1NC(=O)[C@@H](NC(=O)c2ncccc2O)[C@@H](C)OC(=O)[C@H](c2ccccc2)NC(=O)[C@@H]2CC(=O)CCN2C(=O)[C@H](Cc2ccc(N(C)C)cc2)N(C)C(=O)[C@@H]2CCCN2C1=O` [PRISTINAMYCIN 1A] ({Picolinoyl(3-OH)}-T[dAbu]P[NMePhe(4-NMe2)][Pip(4-oxo)][Phg]; ester 1-C), the MIC in assay [1] worked out at 2 µg/mL; in assay [2], 8 µg/mL (≈ 9.23 µM); in assay [3], 1 µg/mL; in assay [4], 128 µg/mL (≈ 148 µM); in [5] it was 4 µg/mL; with Escherichia coli [6], 64 µg/mL (≈ 73.8 µM). For the same molecule, the MIC was 4 µg/mL (≈ 4.61 µM) in the assay with Escherichia coli [7], 64 µg/mL (≈ 73.8 µM) against Escherichia coli [8], 64 µg/mL (≈ 73.8 µM) in the assay with Escherichia coli [9] and 32 µg/mL (≈ 36.9 µM) in assay [10].

As for `CC[n+]1c(-c2ccccc2)c2cc(N)ccc2c2ccc(N)cc21.[Br-]` [HOMIDIUM BROMIDE], the MIC in assay [1] is 128 µg/mL; in [2], 64 µg/mL; in [3], 64 µg/mL; in assay [4] it was 512 µg/mL; in [5], 512 µg/mL; in the assay with Escherichia coli [6] it was 512 µg/mL. The MIC against Escherichia coli [7] worked out at 2 µg/mL; in the assay with Escherichia coli [8] it was 512 µg/mL; in the assay on Escherichia coli [9], 64 µg/mL; in assay [10] it was 128 µg/mL.

On to TRIBUTYLSTANNANYL, for which the MIC in [11] is 2 µg/mL; in assay [12] it was 16 µg/mL; in assay [13], 2 µg/mL; in [14], 256 µg/mL; in assay [15], 4 µg/mL; in the assay with Escherichia coli [6] it was greater than 1020 µg/mL. Besides, the MIC is 4 µg/mL in the assay on Escherichia coli [7], greater than 1020 µg/mL against Escherichia coli [8], 16 µg/mL against Escherichia coli [9] and 32 µg/mL in assay [16].

In the case of `CCN1CCN(C(=O)N[C@@H](C(=O)N[C@@H]2C(=O)N3C(C(=O)O)=C(CSc4nnnn4C)CS[C@H]23)c2ccc(O)cc2)C(=O)C1=O` [CEFOPERAZONE], the MIC was determined as 0.25 µg/mL in [1]; 0.06 µg/mL (≈ 0.0929 µM) in assay [2]; 0.06 µg/mL in [3]; 2 µg/mL (≈ 3.1 µM) in assay [4]; 2 µg/mL in assay [5]; 0.25 µg/mL (≈ 0.387 µM) against Escherichia coli [6]. For the same molecule, the minimal inhibitory concentration (MIC) against Escherichia coli [7] was 0.03 µg/mL (≈ 0.0465 µM); in the assay with Escherichia coli [8], 8 µg/mL (≈ 12.4 µM); in the assay on Escherichia coli [9] it was 0.06 µg/mL (≈ 0.0929 µM); in assay [10] it was 0.25 µg/mL (≈ 0.387 µM).

As for `CC[C@H]1OC(=O)[C@H](C)[C@@H](O[C@H]2C[C@@](C)(OC)[C@@H](O)[C@H](C)O2)[C@H](C)[C@@H](O[C@@H]2O[C@H](C)C[C@H](N(C)C)[C@H]2O)[C@](C)(O)C[C@@H](C)C(=O)[C@H](C)[C@@H](O)[C@]1(C)O` [ERYTHROMYCIN], the MIC was 2 µg/mL in assay [1]; 8 µg/mL (≈ 10.9 µM) in [2]; 1 µg/mL in [3]; 64 µg/mL (≈ 87.2 µM) in [4]; 2 µg/mL in assay [5]; 64 µg/mL (≈ 87.2 µM) against Escherichia coli [6]. The MIC against Escherichia coli [7] was 1 µg/mL (≈ 1.36 µM); against Escherichia coli [8] it was 128 µg/mL (≈ 174 µM); in the assay with Escherichia coli [9], 32 µg/mL (≈ 43.6 µM); in [10], 16 µg/mL (≈ 21.8 µM).
